Bioassay records (PubChem BioAssay)
In the library only some 7.2% were active in any assay of this set; here they are far more common.
PostGolgi yeast: phenotypic screen on post-Golgi transport, primary screen; post-Golgi transport phenotypic cell assay; inhibition, % at 10 µM; 0.9% of 98,000 active;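 further: yeast cells grown in 1536-well plates; yeast grown about 18 h at 30C before absorbance read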
PostGolgi ctrl: growth inhibition of yeast control strain, primary screen, counter-screen for post-Golgi transport modulator project. inhibition, % at 10 µM. AID 738, 2007. efflux-deficient yeast background strain, growth absorbance A615, 16 h. 5% of 98,000 active
Ecoli WT expand: growth inhibitors of wild-type E. coli, primary screen, strain BW25113, expanded library, OD600; growth inhibition, % at 100 µM; 0.15% of 98,000 active; OD600 absorbance; AID 710, 2007;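 active means growth inhibition above about 50% at one test dose, limit read from the data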;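 further: growth measured after 20 h incubation at 37 °C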
PLAP activator: PLAP enzyme activators, biochemical, luminescence, HTS; Alkaline phosphatase, placental type (Homo sapiens), P05187; purified PLAP enzyme, luminescent substrate read-out; stronger effect = higher value; AID 696, 2007; activation fold at 20 µM; 1.2% of 96,000 active; in the data active means activation fold above about 2
Target sequence (P05187 whole entry, looked up): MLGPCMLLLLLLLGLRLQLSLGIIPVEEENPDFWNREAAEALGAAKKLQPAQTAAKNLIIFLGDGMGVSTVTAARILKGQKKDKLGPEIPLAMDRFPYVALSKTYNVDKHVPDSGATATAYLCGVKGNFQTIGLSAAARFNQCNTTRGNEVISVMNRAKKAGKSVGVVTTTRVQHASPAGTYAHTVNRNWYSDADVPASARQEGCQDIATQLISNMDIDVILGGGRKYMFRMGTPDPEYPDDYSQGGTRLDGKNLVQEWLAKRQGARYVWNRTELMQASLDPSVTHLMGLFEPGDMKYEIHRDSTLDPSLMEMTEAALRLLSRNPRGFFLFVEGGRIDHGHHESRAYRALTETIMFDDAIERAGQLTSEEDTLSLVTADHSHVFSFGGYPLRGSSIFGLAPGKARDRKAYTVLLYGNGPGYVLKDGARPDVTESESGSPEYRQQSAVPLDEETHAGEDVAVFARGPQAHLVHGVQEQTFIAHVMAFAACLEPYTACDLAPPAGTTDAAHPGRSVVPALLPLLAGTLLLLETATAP
Ecoli tolC: growth inhibitors of E. coli tolC mutant, primary screen, strain BW25113 ΔtolC::kan, 384-well; OD615; growth inhibition, % at 10 µM (by protocol); 2.2% of 65,000 active;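 active means growth inhibition at or above a cutoff equal to the mean over every tested compound plus 3 SD, cut at about 60% in these data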;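 further: growth measured after 20 h incubation at 37 °C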
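Doses: one dose of 10 µM final / Material: E. coli BW25113 ΔtolC::kan, tolC deletion mutant strain / Buffer or medium: LB with kanamycin 50 µg/mL / Evaluation: percent growth inhibition / Detection: optical density read at 615 nm / Incubation: 37 °C, 20 h exposure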
* = called active by the depositor; · = not tested or not shown. Unless noted, no stated cut-off is given here; in the data, active means inhibition above about 30%; inactive means the rest.

SMILES	PostGolgi yeast	PostGolgi ctrl	Ecoli WT expand	PLAP activator	Ecoli tolC
CC(C)NC(=S)N/N=C1\CCCCC1C1CCCCC1 (centres undefined)	-5	30*	3	1.3	·
O/N=C/c1ccccc1OCc1ccc(Cl)cc1	7	77*	0	0.6	·
CN(c1ccc(C(=O)N2CCCCC2)cc1)S(=O)(=O)c1ccccc1	-1	15	-3	1	-12
O=S(=O)(c1ccccc1Cl)N1CCCC1c1nc(-c2cccc(Cl)c2)no1 (centres undefined)	-8	21	-11	1	·
CCCn1nnc(NC(=O)C(c2ccccc2)c2ccccc2)n1	34*	8	-8	0.9	·
O=C(C1CCCN1C(=O)c1cccs1)N1CCc2ccccc21 (centres undefined)	9	11	5	1.2	-6
CCOC(=O)c1ccc2c(c1)N(Cc1ccccc1C)C(=O)c1ccccc1S2=O (centres undefined)	2	31*	-9	·	14
O/N=C(\c1ccc(Cl)cc1Cl)c1ncc(C(F)(F)F)cc1Cl	0	59*	5	1.2	·
O=C(CN1CCCN(S(=O)(=O)c2ccc(Br)s2)CC1)Nc1ccc(Cl)cc1	14	65*	-9	1	·
COc1ccc(CCNS(=O)(=O)c2ccccc2)cc1OC	0	-2	-2	0.9	-13
O=S1(=O)C=C(Sc2nc3cc(Cl)ccc3o2)c2ccccc21	14	39*	-1	1	6
CC(O)c1ccc2c(c1)OCCOCCN(C)CCOCCO2 (centres undefined)	4	5	-3	1.2	-21
COc1ccc(/C=C2/SC(=O)N(NS(=O)(=O)c3ccccc3)C2=S)cc1OC	1	19	5	1.6	·
COc1ccc2nc(SCC(=O)N(C)C3CCCCC3)c(C#N)cc2c1	12	23	-9	1.3	63*
O=C(CCc1ccc(S(=O)(=O)N2CCOCC2)cc1)Nc1nc(COc2ccccc2)cs1	4	5	-18	1.1	·
N#Cc1c(N2CCCC2)nc(N)c2c(N)nc(N3CCCC3)cc12	1	19	-3	1.1	0
Cc1nc2ccc(S(=O)(=O)NCC(=O)N3CCC(C)CC3)cc2s1	-1	15	-6	0.9	-3
NC(=O)c1c(NC(=O)CSc2nnc(Cc3ccccc3)n2Cc2ccco2)sc2c1CCC2	-8	9	-3	1.1	34
Cn1c(=O)c(NCCc2ccccc2)c2c3c(cccc31)C(=O)c1ccccc1-2	0	48*	-12	0.9	·
FC(F)(F)c1cc(-c2ccccc2)nc(NCc2cccnc2)n1	-6	34*	-8	0.9	·
COc1ccc(S(=O)(=O)Nc2ccccc2C(=O)NCc2ccco2)cc1Br	1	1	4	1.5	83*
COc1ccc(C(=O)Nc2ccc(Cl)cc2C(=O)N2CCCC(C)C2)cc1 (centres undefined)	65*	16	3	1	·
CC(C)(C)c1ccc(C(=O)CC(=O)c2cc(Cl)ccc2O)cc1	2	28	2	1.1	·
COc1cc(-c2nn3c(Cc4ccccc4)nnc3s2)cc(OC)c1OC	20	43*	-3	1.2	2
COc1ccc(OC)c(NC2c3ccccc3C(=O)N2c2cccnc2)c1 (centres undefined)	-2	3	-3	1.5	-10
SMILES	PostGolgi yeast	PostGolgi ctrl	Ecoli WT expand	PLAP activator	Ecoli tolC
c1ccc(-c2nc(N3CCN(c4ccccc4)CC3)nc(-n3ccnc3)n2)cc1	5	54*	-17	0.9	17
O=C(NC1CCCCC1)N1CCCc2ccccc21	-1	2	-4	1.1	3
CCC(=O)N1CN(S(=O)(=O)c2ccc(C)cc2)CC1C (centres undefined)	-1	2	1	0.9	-20
Cc1ccc(C)c(N2CCN(C(=O)Cn3c(=O)[nH]c4ccsc4c3=O)CC2)c1	-4	5	6	1.2	·
O=C(NNC1=C(C(=O)C(F)(F)F)CCC1)c1cccc(Cl)c1	3	7	32	2*	·
c1ccc(-c2nn3c(Cn4cnc5ccccc54)nnc3s2)cc1	-2	24	1	1	34
